Columns and labels:
[1] = biological target: T1, NAD-dependent protein deacetylase sirtuin-1 (Homo sapiens) (UniProt Q96EB6); assay: Inhibition of GST-SIRT1 at 200 uM after 1 hr by Fluor de Lys fluorescence assay
T1 sequence (whole entry): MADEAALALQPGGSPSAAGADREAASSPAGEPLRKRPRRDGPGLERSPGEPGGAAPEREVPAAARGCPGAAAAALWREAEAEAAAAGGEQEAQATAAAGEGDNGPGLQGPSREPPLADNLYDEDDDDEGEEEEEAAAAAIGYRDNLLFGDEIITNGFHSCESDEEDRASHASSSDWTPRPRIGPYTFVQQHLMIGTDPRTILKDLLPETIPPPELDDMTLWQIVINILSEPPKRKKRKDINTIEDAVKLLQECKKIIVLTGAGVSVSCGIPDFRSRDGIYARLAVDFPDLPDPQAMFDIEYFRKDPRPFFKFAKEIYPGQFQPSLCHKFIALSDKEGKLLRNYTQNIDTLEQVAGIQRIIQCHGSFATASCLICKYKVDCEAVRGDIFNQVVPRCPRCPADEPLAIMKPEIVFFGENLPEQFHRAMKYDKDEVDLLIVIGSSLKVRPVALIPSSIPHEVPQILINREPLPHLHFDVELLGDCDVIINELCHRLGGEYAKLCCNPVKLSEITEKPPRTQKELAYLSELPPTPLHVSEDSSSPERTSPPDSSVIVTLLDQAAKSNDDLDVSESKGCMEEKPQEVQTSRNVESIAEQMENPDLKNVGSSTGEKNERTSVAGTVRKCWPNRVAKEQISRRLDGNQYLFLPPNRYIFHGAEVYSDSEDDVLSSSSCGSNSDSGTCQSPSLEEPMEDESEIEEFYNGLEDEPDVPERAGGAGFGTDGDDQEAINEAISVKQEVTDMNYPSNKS
How it was run: (§1)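 Recombinant GST-SIRT1 with Fluor de Lys acetylated SIRT1 peptide substrate at 70% of its Km, plus NAD+, in HDAC assay buffer with 1 mg/ml BSA. Buffer, substrate, NAD+ and compound in DMSO (2.5 in 50 total) were preincubated 5 min at rt. Enzyme addition started the reaction, run 1 h at 37 °C. Developer plus 2 mM nicotinamide was then added for 45 min at 37 °C before fluorescence read-out.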

[2] = biological target: T2, NAD-dependent protein deacetylase sirtuin-2 (Homo sapiens) (UniProt Q8IXJ6); assay: Inhibition of GST-SIRT2 at 200 uM after 1 hr by Fluor de Lys fluorescence assay
T2 sequence (whole entry): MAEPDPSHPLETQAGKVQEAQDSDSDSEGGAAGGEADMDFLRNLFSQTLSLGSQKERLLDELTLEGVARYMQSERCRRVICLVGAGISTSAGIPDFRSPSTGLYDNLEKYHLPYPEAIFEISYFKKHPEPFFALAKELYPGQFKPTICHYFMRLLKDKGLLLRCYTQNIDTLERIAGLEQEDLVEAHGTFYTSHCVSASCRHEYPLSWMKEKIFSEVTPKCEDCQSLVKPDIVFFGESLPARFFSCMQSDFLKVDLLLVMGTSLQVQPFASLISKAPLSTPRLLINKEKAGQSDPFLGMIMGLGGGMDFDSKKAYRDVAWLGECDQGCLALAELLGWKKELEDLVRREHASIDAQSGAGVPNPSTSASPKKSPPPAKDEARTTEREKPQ
How it was run: (§2)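 Recombinant GST-SIRT2 with Fluor de Lys acetylated SIRT2 peptide substrate at 70% of its Km, plus NAD+, in HDAC assay buffer with 1 mg/ml BSA. Compound or DMSO was preincubated 5 min at rt with buffer, substrate and NAD+. Enzyme was added to start the reaction, run 1 h at 37 °C. Developer with 2 mM nicotinamide followed for 45 min at 37 °C, then fluorescence was read.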

[3] = biological target: T3, NAD-dependent protein deacetylase sirtuin-1 (Homo sapiens, UniProt Q96EB6); assay: Inhibition of GST-SIRT1 after 1 hr by Fluor de Lys fluorescence assay; how it was run: as §1
T3 sequence (Q96EB6 whole entry): T1 sequence (whole entry)

[4] = biological target: T4, NAD-dependent protein deacetylase sirtuin-2 (Homo sapiens, UniProt Q8IXJ6); assay: Inhibition of GST-SIRT2 after 1 hr by Fluor de Lys fluorescence assay; how it was run: as §2
T4 sequence (Q8IXJ6 whole entry): T2 sequence (whole entry)

## CC(C)(C)OC(=O)NCCCC[C@H](NC(=O)OCc1ccccc1)C(=O)Nc1ccccc1
[1]
  inhibition: 6%
[2]
  inhibition: 13%

## COC(=O)[C@H](C)NC(=O)[C@H](CCCCNC(=O)Cc1cccnc1)NC(=O)[C@H](C)NC(C)=O
[1]
  inhibition: 10%
[2]
  inhibition: 0%

## COC(=O)[C@H](C)NC(=O)[C@H](CCCCNC(=O)CBr)NC(=O)[C@H](C)NC(C)=O
[1]
  inhibition: 48%
[2]
  inhibition: 16%
[3]
  IC50: 1770 µM

## COC(=O)[C@H](C)NC(=O)[C@H](CCCCNC(=O)C1=CCCCC1)NC(=O)[C@H](C)NC(C)=O
[1]
  inhibition: 33%
[2]
  inhibition: 54%
[4]
  IC50: 129 µM

## CNC(=O)[C@H](C)NC(=O)[C@H](CCCCNC(=O)c1cccn1C)NC(=O)[C@H](C)NC(C)=O
[1]
  inhibition: 23%
[2]
  inhibition: 41%

## COC(=O)[C@H](C)NC(=O)[C@H](CCCCNS(C)(=O)=O)NC(=O)[C@H](C)NC(C)=O
[1]
  inhibition: 17%
[2]
  inhibition: 8%

## COC(=O)[C@H](C)NC(=O)[C@H](CCCCNC(=O)OCc1ccccc1)NC(=O)[C@H](C)NC(C)=O
[1]
  inhibition: 11%
[2]
  inhibition: 3%

## CC(=O)N[C@@H](C)C(=O)N[C@@H](CCCCNC(=S)CC(C)C)C(=O)N[C@@H](C)C(=O)O
[1]
  inhibition: 100%
[2]
  inhibition: 99%
[3]
  IC50: 0.7 µM
[4]
  IC50: 3.6 µM

## CC(=O)N[C@@H](C)C(=O)N[C@@H](CCCCNC(C)=S)C(=O)N[C@@H](C)C(=O)O
[1]
  inhibition: 100%
[2]
  inhibition: 96%
[3]
  IC50: 0.24 µM
[4]
  IC50: 9.8 µM

## CNC(=O)[C@H](C)NC(=O)[C@H](CCCCNC(=O)c1ccc[nH]1)NC(=O)[C@H](C)NC(C)=O
[1]
  inhibition: 36%
[2]
  inhibition: 26%

## COC(=O)[C@H](C)NC(=O)[C@H](CCCCNS(=O)(=O)c1ccc([N+](=O)[O-])cc1)NC(=O)[C@H](C)NC(C)=O
[1]
  inhibition: 0%
[2]
  inhibition: 5%

## COC(=O)[C@H](C)NC(=O)[C@H](CCCCNC(=O)c1ccccc1)NC(=O)[C@H](C)NC(C)=O
[1]
  inhibition: 12%
[2]
  inhibition: 14%

## COC(=O)[C@H](C)NC(=O)[C@H](CCCCNC(=O)c1ccccn1)NC(=O)[C@H](C)NC(C)=O
[1]
  inhibition: 4%
[2]
  inhibition: 0%

## CC(=O)N[C@@H](C)C(=O)N[C@@H](CCCCNC(C)=[Se])C(=O)N[C@@H](C)C(=O)O
[1]
  inhibition: 100%
[2]
  inhibition: 97%
[3]
  IC50: 0.37 µM
[4]
  IC50: 7.2 µM

## CC(=O)N[C@@H](C)C(=O)N[C@@H](CCCCNC(=O)C=C(C)C)C(=O)N[C@@H](C)C(=O)O
[1]
  inhibition: 95%
[2]
  inhibition: 52%
[3]
  IC50: 11 µM
[4]
  IC50: 77 µM

## CC(=O)NCCCC[C@H](NC(=O)[C@H](C)NC(C)=O)C(=O)N[C@@H](C)C(=O)O
[1]
  inhibition: 62%
[2]
  inhibition: 42%
[3]
  IC50: 122 µM
[4]
  IC50: 223 µM

## C/C=C/C(=O)NCCCC[C@H](NC(=O)[C@H](C)NC(C)=O)C(=O)N[C@@H](C)C(=O)OC
[1]
  inhibition: 20%
[2]
  inhibition: 9%

## COC(=O)NCCCC[C@H](NC(=O)[C@H](C)NC(C)=O)C(=O)N[C@@H](C)C(=O)OC
[1]
  inhibition: 8%
[2]
  inhibition: 0%

## COC(=O)[C@H](C)NC(=O)[C@H](CCCCNC(C)=O)NC(=O)[C@H](C)NC(C)=O
[1]
  inhibition: 39%
[2]
  inhibition: 57%
[3]
  IC50: 268 µM
[4]
  IC50: 180 µM

## CNC(=O)[C@H](C)NC(=O)[C@H](CCCCNC(=O)C=C(C)C)NC(=O)[C@H](C)NC(C)=O
[1]
  inhibition: 96%
[2]
  inhibition: 95%
[3]
  IC50: 6.1 µM
[4]
  IC50: 23 µM

## COC(=O)[C@H](C)NC(=O)[C@H](CCCCNC(=O)CCl)NC(=O)[C@H](C)NC(C)=O
[1]
  inhibition: 19%
[2]
  inhibition: 8%

## CNC(=O)[C@H](C)NC(=O)[C@H](CCCCNC(=O)C(C)(C)C)NC(=O)[C@H](C)NC(C)=O
[1]
  inhibition: 82%
[2]
  inhibition: 77%
[3]
  IC50: 40 µM
[4]
  IC50: 66 µM

## COC(=O)[C@H](C)NC(=O)[C@H](CCCCNS(=O)(=O)C(F)(F)F)NC(=O)[C@H](C)NC(C)=O
[1]
  inhibition: 15%
[2]
  inhibition: 4%

## CNC(=O)[C@H](C)NC(=O)[C@H](CCCCNC(=O)c1ccc(N(C)C)cc1)NC(=O)[C@H](C)NC(C)=O
[1]
  inhibition: 39%
[2]
  inhibition: 34%

## COC(=O)[C@H](C)NC(=O)[C@H](CCCCNC(=O)c1cccnc1)NC(=O)[C@H](C)NC(C)=O
[1]
  inhibition: 9%
[2]
  inhibition: 2%

## C/C=C(\C)C(=O)NCCCC[C@H](NC(=O)[C@H](C)NC(C)=O)C(=O)N[C@@H](C)C(=O)OC
[1]
  inhibition: 39%
[2]
  inhibition: 39%

## COC(=O)[C@H](C)NC(=O)[C@H](CCCCNC(=O)C(C)(C)C)NC(=O)[C@H](C)NC(C)=O
[1]
  inhibition: 53%
[2]
  inhibition: 52%
[3]
  IC50: 223 µM
[4]
  IC50: 338 µM

## CP(C)(=S)NCCCC[C@H](NC(=O)OCc1ccccc1)C(=O)Nc1ccccc1
[1]
  inhibition: 10%
[2]
  inhibition: 27%

## CNC(=O)[C@H](C)NC(=O)[C@H](CCCCNC(C)=O)NC(=O)[C@H](C)NC(C)=O
[1]
  inhibition: 66%
[2]
  inhibition: 68%
[3]
  IC50: 88 µM
[4]
  IC50: 60 µM

## COC(=O)[C@H](C)NC(=O)[C@H](CCCCNC(=O)N(C)C)NC(=O)[C@H](C)NC(C)=O
[1]
  inhibition: 24%
[2]
  inhibition: 13%

## CC(=[Se])NCCCC[C@H](NC(=O)OCc1ccccc1)C(=O)Nc1ccccc1
[1]
  inhibition: 98%
[2]
  inhibition: 99%
[3]
  IC50: 1.8 µM
[4]
  IC50: 2.7 µM

## COC(=O)[C@H](C)NC(=O)[C@H](CCCCNC(=O)Cc1ccccn1)NC(=O)[C@H](C)NC(C)=O
[1]
  inhibition: 26%
[2]
  inhibition: 21%

## CC(=O)N[C@@H](C)C(=O)N[C@@H](CCCCNC(=O)/C=C(/C)C(F)(F)F)C(=O)N[C@@H](C)C(=O)O
[1]
  inhibition: 33%
[2]
  inhibition: 20%

## CC(=O)N[C@@H](C)C(=O)N[C@@H](CCCCNC(=O)CC(C)C)C(=O)N[C@@H](C)C(=O)O
[1]
  inhibition: 94%
[2]
  inhibition: 76%
[3]
  IC50: 12 µM
[4]
  IC50: 30 µM

## COC(=O)[C@H](C)NC(=O)[C@H](CCCCNC(=O)C=C(C)C)NC(=O)[C@H](C)NC(C)=O
[1]
  inhibition: 78%
[2]
  inhibition: 74%
[3]
  IC50: 46 µM
[4]
  IC50: 69 µM

## COC(=O)[C@H](C)NC(=O)[C@H](CCCCNS(=O)(=O)c1ccc(C)cc1)NC(=O)[C@H](C)NC(C)=O
[1]
  inhibition: 1%
[2]
  inhibition: 0%
